From ChEMBL document CHEMBL1124527, “2(1H)-quinolinones with cardiac stimulant activity. 3. Synthesis and biological properties of 6-imidazol-1-yl derivatives” (1989)

Columns and labels:
[1] = test system: Canis familiaris; experiment: 0.125 mg/kg of compound was administered orally to conscious adult Beagle dogs (n=4) and the effects on cardiac contractility was determined after 3 hr; format: functional, Canis lupus familiaris, Heart
In short: (§1)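 Conscious dogs (n = 4) were dosed orally by gavage with a solution of compound. The QA interval is the time in ms from the ECG R wave to the up-stroke of the arterial pressure pulse, measured by computer. Recordings were taken every 0.16 h from 0.5 h predose to 4 h postdose. Each point is the mean of six consecutive 8-s sets. Results are the change from the mean predose value, as mean ± SEM.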

[2] = test system: Canis familiaris; experiment: Positive inotropic activity after intravenous administration of 10 ug/kg (dose) to anesthetized dog; format: functional, Canis lupus familiaris
In short: (§2)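 Dogs were anesthetized and intubated. Compound was given through a saphenous vein cannula, in 0.9% saline, 0.5 h after the standard quinazoline at 50 µg/kg, following a 0.75 h equilibration. The cycle was repeated once control levels returned, with at least 0.5 h between doses. LVP was recorded by a Millar catheter via the carotid artery and differentiated to dP/dtmax. Results are % increase in dP/dtmax, and also potency relative to the standard in the same dog: (%drug/%standard)×(dose standard/dose drug).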

[3] = test system: Canis familiaris; experiment: Inotropic potencies relative to 4-[4-[2-(1,1-dioxo-2-isothiazolidinyl)ethyl]-1-piperidinyl]-6,7-dimethoxyquinazoline (50 ug/kg) in anesthetized dog; format: functional, Canis lupus familiaris; in short: as §2
[4] = test system: Canis familiaris; experiment: 0.125 mg/kg of compound was administered orally to conscious adult Beagle dogs and the effects on cardiac contractility was determined after 1 hr; format: functional, Canis lupus familiaris, Heart; in short: as §1
[5] = test system: Canis familiaris; experiment: Positive inotropic activity after intravenous administration of 50 ug/kg (dose) to anesthetized dog; format: functional, Canis lupus familiaris; in short: as §2
[6] = test system: Canis familiaris; experiment: 0.5 mg/kg of compound was administered orally to conscious adult Beagle dogs and the effects on cardiac contractility was determined after 1 hr; format: functional, Canis lupus familiaris, Heart; in short: as §1
[7] = test system: Canis familiaris; experiment: 0.5 mg/kg of compound was administered orally to conscious adult Beagle dogs (n=4) and the effects on cardiac contractility was determined after 3 hr; format: functional, Canis lupus familiaris, Heart; in short: as §1
[8] = test system: Canis familiaris; experiment: 0.25 mg/kg of compound was administered orally to conscious adult Beagle dogs (n=4) and the effects on cardiac contractility was determined after 3 hr; format: functional, Canis lupus familiaris, Heart; in short: as §1
[9] = test system: Canis familiaris; experiment: 0.25 mg/kg of compound was administered orally to conscious adult Beagle dogs and the effects on cardiac contractility was determined after 1 hr; format: functional, Canis lupus familiaris, Heart; design: unit: ms; in short: as §1
[10] = test system: Canis familiaris; experiment: 2.0 mg/kg of compound was administered orally to conscious adult Beagle dogs and the effects on cardiac contractility was determined after 1 hr; format: functional, Canis lupus familiaris, Heart; in short: as §1
[11] = test system: Canis familiaris; experiment: Positive inotropic activity after intravenous administration of 50 ug/kg (dose) to anesthetized dogs; format: functional, Canis lupus familiaris; in short: as §2
[12] = test system: Canis familiaris; experiment: 2.0 mg/kg of compound was administered orally to conscious adult Beagle dogs (n=4) and the effects on cardiac contractility was determined after 3 hr; format: functional, Canis lupus familiaris, Heart; in short: as §1
[13] = test system: Canis familiaris; experiment: 0.25 mg/kg compound was administered orally to conscious adult Beagle dogs (n=4) and the effects on cardiac contractility was determined after 3 hr; format: functional, Canis lupus familiaris, Heart; in short: as §1
[14] = test system: Canis familiaris; experiment: Positive inotropic activity after intravenous administration of 25 ug/kg (dose) to anesthetized dog; format: functional, Canis lupus familiaris
[15] = test system: Canis familiaris; experiment: Positive inotropic activity after intravenous administration of 12.5 ug/kg (dose) to anesthetized dog; format: functional, Canis lupus familiaris; in short: as §2
[16] = test system: Canis familiaris; experiment: 0.25 mg/kg of compound was administered orally to conscious adult Beagle dogs and the effects on cardiac contractility was determined after 3 hr; format: functional, Canis lupus familiaris, Heart; in short: as §1

Row | SMILES | Increase in dP/dTmax [2] | Relative inotropic potency [3] | Increase in dP/dTmax [5] | other results
1 | Cc1cc(-n2cc(C#N)nc2C)cc2ccc(O)nc12 | 30% | 3 | – | Decrease in QA interval [1]: 15; Decrease in QA interval [4]: 15
2 | Cc1nc(C)n(-c2cc(C)c3nc(O)ccc3c2)c1S(C)(=O)=O | – | 0.1 | 5% | –
3 | Cc1cn(-c2cc(C)c3nc(O)ccc3c2)c(-c2ccccc2)n1 | – | 0.3 | 15% | –
4 | Cc1cc(-n2cc(C(=O)c3ccccc3)nc2C)cc2ccc(O)nc12 | – | 0.5 | 31% | –
5 | CSc1c(C)nc(C)n1-c1cc(C)c2nc(O)ccc2c1 | – | 0.9 | 28% | –
6 | Cc1nc(C)n(-c2cc(C)c3nc(O)ccc3c2)c1[S+](C)[O-] (stereo not given) | – | 0.2 | 7% | –
7 | Cc1cn(-c2cc(C)c3nc(O)ccc3c2)c(I)n1 | 59% | 5.7 | – | –
8 | CC(=O)c1nc(C)cn1-c1cc(C)c2nc(O)ccc2c1 | – | 0.3 | 15% | –
9 | Cc1nc(C)n(-c2cc(C)c3nc(O)ccc3c2)c1I | – | 0.5 | 17% | –
10 | Cc1cc(-n2cc(-c3ccccc3)nc2C)cc2ccc(O)nc12 | 15% | 2.4 | – | Decrease in QA interval [6]: 13; Decrease in QA interval [7]: 10
11 | Cc1cn(-c2cc(C)c3nc(O)ccc3c2)c(C#N)n1 | 53% | 4.1 | – | Decrease in QA interval [8]: 15; Decrease in QA interval [9]: 15
12 | Cc1cc(-n2cc(Cl)nc2C)cc2ccc(O)nc12 | 50% | 5.6 | – | –
13 | Cc1nc(C)n(-c2cc(C)c3nc(O)ccc3c2)c1Br | – | 0.7 | – | Decrease in QA interval [10]: 12; Increase in dP/dTmax [11]: 26%; Decrease in QA interval [12]: 13
14 | Cc1cc(-n2cc(I)nc2C)cc2ccc(O)nc12 | 11% | 2.6 | – | –
15 | CCC(=O)c1cn(-c2cc(C)c3nc(O)ccc3c2)c(C)n1 | – | 0.9 | 29% | –
16 | CC(=O)c1c(C)nc(C)n1-c1cc(C)c2nc(O)ccc2c1 | – | 0.4 | 16% | Decrease in QA interval [10]: 6; Decrease in QA interval [12]: 10
17 | CC(=O)c1cn(-c2cc(C)c3nc(O)ccc3c2)c(C)n1 | 36% | 2.6 | – | Decrease in QA interval [8]: 19; Decrease in QA interval [9]: 17
18 | CSc1cn(-c2cc(C)c3nc(O)ccc3c2)c(C)n1 | 53% | 5 | – | –
19 | Cc1cc(-n2cc([S+](C)[O-])nc2C)cc2ccc(O)nc12 (stereo not given) | – | 0.7 | 65% | –
20 | Cc1cc(-n2cc(C(=O)C(C)C)nc2C)cc2ccc(O)nc12 | – | 0.6 | 24% | –
21 | Cc1nc(C)n(-c2cc(C)c3nc(O)ccc3c2)c1C#N | – | 1.1 | 70% | Decrease in QA interval [8]: 15; Decrease in QA interval [9]: 11
22 | Cc1cc(-n2cc(S(C)(=O)=O)nc2C)cc2ccc(O)nc12 | – | 0.3 | 25% | –
23 | Cc1nc(C)n(-c2cc(C)c3nc(O)ccc3c2)c1Cl | 32% | 2.9 | – | Decrease in QA interval [1]: 10; Decrease in QA interval [4]: 12
24 | Cc1[nH]c(=O)c(C#N)cc1-c1ccncc1 [MILRINONE] | – | 1.6 | – | Decrease in QA interval [13]: 7; Decrease in QA interval [9]: 13; Increase in dP/dTmax [14]: 46%
25 | Cc1cn(-c2cc(C)c3[nH]c(=O)ccc3c2)c(C)n1 [NANTERINONE] | – | 7.6 | – | Increase in dP/dTmax [15]: 40%; Decrease in QA interval [16]: 17; Decrease in QA interval [9]: 16
